Results published in ChEMBL document CHEMBL5523765, “Peptidic Boronic Acid Plasmodium falciparum SUB1 Inhibitors with Improved Selectivity over Human Proteasome” (J Med Chem, 2024).
Activity calls are given as the source filed them. No cut-off for these calls is given here.

Key:
[1] = biological target: T1, Subtilisin-like protease 1 (Plasmodium falciparum, UniProt O61142); assay: Inhibition of Plasmodium falciparum SUB1
T1 sequence (O61142 whole entry): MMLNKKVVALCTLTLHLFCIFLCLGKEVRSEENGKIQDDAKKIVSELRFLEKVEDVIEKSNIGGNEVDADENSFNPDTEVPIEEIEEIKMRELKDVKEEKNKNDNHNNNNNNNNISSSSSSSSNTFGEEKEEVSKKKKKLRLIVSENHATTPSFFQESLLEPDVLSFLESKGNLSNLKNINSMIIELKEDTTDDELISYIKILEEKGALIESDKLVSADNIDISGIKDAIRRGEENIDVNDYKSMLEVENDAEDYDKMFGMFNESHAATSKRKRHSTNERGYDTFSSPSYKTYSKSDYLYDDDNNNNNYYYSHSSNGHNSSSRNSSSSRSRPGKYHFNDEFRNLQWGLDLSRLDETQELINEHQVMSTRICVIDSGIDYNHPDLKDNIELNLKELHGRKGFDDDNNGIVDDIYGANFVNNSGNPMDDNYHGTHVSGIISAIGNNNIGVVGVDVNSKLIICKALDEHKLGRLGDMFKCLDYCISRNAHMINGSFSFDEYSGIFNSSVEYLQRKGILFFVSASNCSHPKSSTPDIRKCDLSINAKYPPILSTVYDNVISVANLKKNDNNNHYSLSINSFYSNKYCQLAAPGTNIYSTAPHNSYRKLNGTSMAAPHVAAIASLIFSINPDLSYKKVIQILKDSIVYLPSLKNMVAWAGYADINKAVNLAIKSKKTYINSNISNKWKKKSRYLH
Summary of the method: (§1)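 Chymotrypsin-treated recombinant PfSUB1 stock (228 U/mL) was diluted 1:500 in 20 mM Tris-HCl pH 8.2, 150 mM NaCl, 12 mM CaCl2, 25 mM CHAPS. Inhibitor DMSO stocks (500 to 0.01 μM) were diluted 1:100 and preincubated with enzyme for 5 min. Fluorogenic SERA4st1F-6R12 substrate was then added (0.1 μM final), with ex 552/em 580 nm read every 3 min for 60 min.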

[2] = biological target: T2, Subtilisin-like protease 1 (Plasmodium falciparum) (UniProt O61142); assay: Inhibition of recombinant Plasmodium falciparum SUB1 using Ac-CKITAQDDEESC-OH as fluorogenic substrate at 1 uM pre-incubated for 5 mins followed by substrate addition and measured every 3 mins for 60 mins by fluorescence based SpectraMax M5e plate reader; conditions: time 65.0 min
T2 sequence (whole entry): T1 sequence (O61142 whole entry)

[3] = biological target: T3, Proteasome Macropain subunit MB1 (Homo sapiens, UniProt P28074); assay: Inhibition of human 20s proteasome beta5 subunit mediated chymotrypsin-like activity using LLVY-R110 as substrate measured every three mins for 1 hr by fluorescence based SpectraMax M5e plate reader
T3 sequence (P28074 whole entry): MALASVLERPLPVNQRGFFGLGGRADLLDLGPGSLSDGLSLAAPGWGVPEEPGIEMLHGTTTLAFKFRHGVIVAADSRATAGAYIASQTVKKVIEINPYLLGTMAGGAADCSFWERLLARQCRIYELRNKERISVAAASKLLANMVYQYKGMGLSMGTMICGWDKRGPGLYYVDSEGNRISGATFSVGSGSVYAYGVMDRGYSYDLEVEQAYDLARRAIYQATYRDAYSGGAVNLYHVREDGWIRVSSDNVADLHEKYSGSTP
Summary of the method: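 Purified human 20S proteasome was diluted in TBS pH 7.4 to a 0.44 μM intermediate stock. Serial DMSO dilutions of inhibitor (1 μL) went into a 100 μL reaction with LLVY-R110 substrate, and 1 μL of proteasome stock was added to start.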

[4] = Selectivity ratio IC50 for human 20s proteasome beta5 subunit mediated chymotrypsin-like activity to IC50 for Plasmodium falciparum SUB1
[5] = biological target: T1, Subtilisin-like protease 1; assay: Inhibition of recombinant Plasmodium falciparum SUB1 using Ac-CKITAQDDEESC-OH as fluorogenic substrate pre-incubated for 5 mins followed by substrate addition and measured every 3 mins for 60 mins by fluorescence based SpectraMax M5e plate reader; summary of the method: as §1

Structure (SMILES) | IC50 [1] | IC50 [3] | also measured
CC(=O)N[C@H](C(=O)N[C@H](C(=O)NCC(=O)N[C@@H](C)B(O)O)[C@@H](C)O)C1CCCC1 | 9.3 nM | – | –
CC(C)C[C@H](NC(=O)[C@H](Cc1ccccc1)NC(=O)c1cnccn1)B(O)O | – | – | inhibition [2]: inactive
CC[C@H](C)[C@H](NC(=O)[C@@H](NC(=O)c1cc(C)cc(C)c1)C1CCCC1)C(=O)NCC(=O)N[C@H]1CCC(=O)OB1O | – | 1000 nM | –
CC(=O)N[C@H](C(=O)N[C@H](C(=O)NCC(=O)N[C@H]1CCC(=O)OB1O)[C@@H](C)O)C1CCCC1 | 18.7 nM | 35600 nM | Ratio IC50 [4]: 1900
CC[C@H](C)[C@H](NC(=O)[C@@H](NC(=O)c1ccccc1)C1CCCC1)C(=O)NCC(=O)N[C@@H](C)B(O)O | – | – | IC50 [5]: 3.2 nM
